According to ChEMBL document CHEMBL4811266 (Bioorg Med Chem Lett, 2021):
Numbered stars: 1 amine (or outer) side, 2 acyl side, 3 side chain; on linkers, the order of the positions; unused ones are H or OH. Square brackets hold non-standard residues; d marks the D form. Peptide text beside a SMILES is read from it. X1 = O=C([C@@H]1Cc2cc(O)ccc2CN1[*:1])[*:2]; Tic(7-OH) = O=C(O)[C@@H]1Cc2ccc(O)cc2CN1

Tests used:
[1] = biological target: T1, Type-1 angiotensin II receptor (Homo sapiens, UniProt P30556); experiment: Displacement of [125-I]-[Sar1, Ile8] from recombinant human AT1R transfected in human HEK293 cells incubated for 2 hrs by liquid scintillation counter analysis; format: cell-based
T1 sequence (P30556 whole entry): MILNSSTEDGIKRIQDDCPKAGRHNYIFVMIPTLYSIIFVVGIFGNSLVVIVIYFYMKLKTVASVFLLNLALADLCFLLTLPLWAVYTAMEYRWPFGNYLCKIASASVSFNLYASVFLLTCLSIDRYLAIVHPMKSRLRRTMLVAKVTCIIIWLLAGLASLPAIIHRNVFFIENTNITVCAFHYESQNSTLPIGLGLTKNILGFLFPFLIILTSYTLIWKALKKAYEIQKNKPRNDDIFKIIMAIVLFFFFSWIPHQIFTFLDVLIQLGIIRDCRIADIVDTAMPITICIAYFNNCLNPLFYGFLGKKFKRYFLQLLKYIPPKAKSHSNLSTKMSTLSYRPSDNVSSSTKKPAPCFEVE

[2] = biological target: T2, Type-2 angiotensin II receptor (Homo sapiens, UniProt P50052); experiment: Displacement of [125-I]-[Sar1, Ile8] from recombinant human AT2R transfected in human HEK293 cells incubated for 2 hrs by liquid scintillation counter analysis; format: cell-based
T2 sequence (P50052 whole entry): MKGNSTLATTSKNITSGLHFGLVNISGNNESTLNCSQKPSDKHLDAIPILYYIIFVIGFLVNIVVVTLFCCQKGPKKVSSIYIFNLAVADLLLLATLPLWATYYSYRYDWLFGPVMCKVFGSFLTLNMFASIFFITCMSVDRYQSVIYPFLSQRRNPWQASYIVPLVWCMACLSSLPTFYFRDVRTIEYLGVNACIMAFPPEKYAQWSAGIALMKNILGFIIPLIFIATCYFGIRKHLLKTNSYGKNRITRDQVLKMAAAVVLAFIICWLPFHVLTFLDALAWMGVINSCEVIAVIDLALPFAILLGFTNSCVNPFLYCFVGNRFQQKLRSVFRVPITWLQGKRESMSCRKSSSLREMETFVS

[3] = Stability of compound in human plasma assessed as parent compound remaining incubated for 24 hrs by LC-MS/MS analysis; format: ADME, cell-free; settings: read-out: Stabilty
In short: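 Peptides were incubated in human plasma and sampled at different time intervals up to 24 h. Remaining concentration was monitored by LC-MS using selected abundant transitions and expressed relative to the initial concentration.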

Homo sapiens = species on record: Homo sapiens; experiment: Selectivity index, ratio of IC50 for displacement of [125-I]-[Sar1, Ile8] from recombinant human AT1R transfected in human HEK293 cells to IC50 for displacement of [125-I]-[Sar1, Ile8] from recombinant human AT2R transfected in human HEK293 cells

Molecule | IC50 [1] [µM] | IC50 [2] [µM] | remaining at 24 h [3] [%] | Ratio IC50 (Homo sapiens)
CC[C@H](C)[C@H](NC(=O)[C@H](Cc1ccc(O)cc1)NC(=O)[C@@H](NC(=O)[C@H](CCCNC(=N)N)NC(=O)[C@@H](N)CC(=O)O)C(C)C)C(=O)N[C@H]1Cc2c([nH]c3ccccc23)CN(CC(=O)N[C@@H](Cc2ccccc2)C(=O)O)C1=O | > 10 | 0.0457 | > 50 | > 219
CC[C@H](C)[C@H](NC(=O)[C@H](Cc1ccc(O)cc1)NC(=O)[C@@H](NC(=O)[C@@H](N)CCCNC(=N)N)C(C)C)C(=O)N[C@H]1Cc2c([nH]c3ccccc23)CN(CC(=O)N[C@@H](Cc2ccccc2)C(=O)O)C1=O | > 10 | 0.107 | 70 | > 94
CC[C@H](C)[C@H](NC(=O)[C@H](Cc1ccc(O)cc1)NC(=O)[C@@H](NC(=O)[C@H](CCCNC(=N)N)NC(=O)[C@@H](N)CC(=O)O)C(C)C)C(=O)N1Cc2cc(O)ccc2C[C@H]1C(=O)N1CCC[C@H]1C(=O)N[C@@H](Cc1ccccc1)C(=O)O (H-DRVYI[Tic(7-OH)]PF-OH) | > 10 | 0.0892 | > 90 | > 112
CC[C@H](C)[C@H](NC(=O)[C@H](Cc1ccc(O)cc1)NC(=O)[C@@H](NC(=O)[C@@H](N)CCCNC(=N)N)C(C)C)C(=O)N1Cc2ccc(O)cc2C[C@H]1C(=O)N1CCC[C@H]1C(=O)N[C@@H](Cc1ccccc1)C(=O)O (H-RVYI[X1]PF-OH) | 2.01 | 0.315 | > 50 | 6.4
H-DRVYIYPF-OH | 72.5 |  | > 50 | 18000

Now those with a lower IC50 [1], led by results:

IC50 [1] [µM] | IC50 [2] [µM] | remaining at 24 h [3] [%] | Molecule | Ratio IC50 (Homo sapiens)
0.174 | 0.0593 | > 50 | CC[C@H](C)[C@H](NC(=O)[C@H](Cc1ccc(O)cc1)NC(=O)[C@@H](NC(=O)[C@H](CCCNC(=N)N)NC(=O)[C@@H](N)CC(=O)O)C(C)C)C(=O)N1Cc2ccc(O)cc2C[C@H]1C(=O)N1CCC[C@H]1C(=O)N[C@@H](Cc1ccccc1)C(=O)O (H-DRVYI[X1]PF-OH) | 2.9
0.134 | 0.119 | > 70 | CC[C@H](C)[C@H](NC(=O)[C@H](Cc1ccc(O)cc1)NC(=O)[C@@H](NC(=O)[C@@H](N)CCCNC(=N)N)C(C)C)C(=O)N1Cc2cc(O)ccc2C[C@H]1C(=O)N1CCC[C@H]1C(=O)N[C@@H](Cc1ccccc1)C(=O)O (H-RVYI[Tic(7-OH)]PF-OH) | 1.1
